Data reported in PMC3753066 (Nature methods, 2013).
Values after ≈ are worked out from the molar mass of the structure shown. Starred links: 1 amine or outer side, 2 acyl side, 3 side chain; linkers in the order of their positions; H or OH if unused. Non-standard residues stand in square brackets, D forms with d. Residues, ends and D or L forms follow the SMILES beside them. X1 = CCCCCCCC[C@@H](C(=O)[*:2])N(C)[*:1]; Gly(octyl) = CCCCCCCC[C@H](N)C(=O)O; NMeL = CN[C@@H](CC(C)C)C(=O)O

Experiments:
[1] = Water solubility of the peptides; format: physicochemical
[2] = biological target: MsbA (Escherichia coli, UniProt P60752); experiment: MsbA ATPase activity and stability in BPs or detergent; format: biochemical, E. coli; settings: for ATPase activity of MsbA solubilized in the reagent: measured in triplicate at 37 °C, 20 mM Tris pH 7.5, 20 mM NaCl, 0.2–0.5 mg/mL
Sequence of MsbA (P60752 whole entry): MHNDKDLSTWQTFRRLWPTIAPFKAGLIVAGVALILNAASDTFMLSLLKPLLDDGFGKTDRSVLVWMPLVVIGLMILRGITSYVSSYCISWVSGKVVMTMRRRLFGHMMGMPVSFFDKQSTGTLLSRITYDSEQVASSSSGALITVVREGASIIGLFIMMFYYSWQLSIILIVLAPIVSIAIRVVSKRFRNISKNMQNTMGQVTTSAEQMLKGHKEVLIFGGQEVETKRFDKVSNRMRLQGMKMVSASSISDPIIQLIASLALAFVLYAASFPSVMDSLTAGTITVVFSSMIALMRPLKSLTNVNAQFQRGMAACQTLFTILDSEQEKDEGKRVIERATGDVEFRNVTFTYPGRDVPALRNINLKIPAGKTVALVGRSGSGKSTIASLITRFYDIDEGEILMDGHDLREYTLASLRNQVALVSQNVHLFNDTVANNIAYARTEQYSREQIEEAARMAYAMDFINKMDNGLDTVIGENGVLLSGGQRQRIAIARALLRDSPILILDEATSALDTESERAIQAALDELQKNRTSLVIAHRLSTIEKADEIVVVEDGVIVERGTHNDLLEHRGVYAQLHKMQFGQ
How it was run: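 E. coli MsbA purified in UDM, then mixed with peptide at 50:1–100:1 molar ratio (peptide:protein). Detergent was removed by dialysis (6 kDa cutoff, 4 °C, 1–2 days, TLC-monitored) and the supernatant kept after 300,000 × g, 2 h, 4 °C. Comparison preparations were in UDM, LMNG, Amphipol A8-35 (5:1 w/w) or MSP1D1/DMPC nanodiscs. Samples (0.2–0.5 mg/mL) were held at RT up to 40 days, with linked-enzyme ATPase read-out, means ± standard error.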

Row | SMILES | solubility [1] [µM] | change of MsbA ATPase activity on incubation ([2]; 40 days of incubation at RT) | ATPase activity of MsbA solubilized in the reagent [2] | loss of MsbA ATPase activity ([2]; within the first day of incubation at RT, accompanied by protein precipitation)
1 | CCCCCCCC[C@H](NC(C)=O)C(=O)N[C@@H](CO)C(=O)N[C@@H](CC(C)C)C(=O)N[C@@H](CO)C(=O)N(C)[C@@H](CC(C)C)C(=O)N[C@@H](CC(=O)O)C(=O)N[C@@H](CCCCCCCC)C(=O)N[C@@H](CC(=O)O)C(N)=O [BP-1] (Ac-[Gly(octyl)]SLS[NMeL]D[Gly(octyl)]D-NH2) | ~3000 (≈ 3130 µg/mL) | little change | ~ 4 μmol/min/mg | –
2 | CCCCCCCC[C@H](NC(C)=O)C(=O)N[C@@H](CO)C(=O)N(C)[C@@H](CC(C)C)C(=O)N[C@@H](CO)C(=O)N(C)[C@@H](CC(C)C)C(=O)N[C@@H](CC(=O)O)C(=O)N[C@@H](CCCCCCCC)C(=O)N[C@@H](CC(=O)O)C(N)=O [BP-2] (Ac-[Gly(octyl)]S[NMeL]S[NMeL]D[Gly(octyl)]D-NH2) | ~3000 (≈ 3170 µg/mL) | – | – | –
3 | CCCCCCCC[C@H](NC(C)=O)C(=O)N[C@@H](CO)C(=O)N(C)[C@@H](CC(C)C)C(=O)N[C@@H](CO)C(=O)N(C)[C@@H](CC(C)C)C(=O)N[C@@H](CC(=O)O)C(=O)N(C)[C@@H](CCCCCCCC)C(=O)N[C@@H](CC(=O)O)C(N)=O [BP-3] (Ac-[Gly(octyl)]S[NMeL]S[NMeL]D[X1]D-NH2) | ~1000 (≈ 1070 µg/mL) | – | – | –
4 | CCCCCCCCCCCO[C@@H]1O[C@H](CO)[C@@H](O[C@H]2O[C@H](CO)[C@@H](O)[C@H](O)[C@H]2O)[C@H](O)[C@H]1O [UDM, β-D-undecylmaltoside, reference compound] | – | – | 2.2 µmol/min/mg | ~ 80%
